# Most compounds without a hit are left out; they make up all but 4.6% or so of the library.
# Arrestin-AP2 inh – human beta-arrestin and AP2 interaction inhibition. 0.31% of 340,000 active. inhibition, % at 10 µM. FITC-arrestin peptide / GST-AP2 beads, flow cytometry; AP2 beta2 appendage carries R879A mutation;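 active means inhibition above a set limit, near 3 SD of compounds lacking own fluorescence, cut at about 54% in these data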;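 further: plate controls were DMSO wells for no effect and 5 µM unlabelled arrestin peptide for full effect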
#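 System: GST-AP2 R879A glutathione beads. Medium: PBS with 0.05% Tween 20 and 0.1% BSA. Also added: FITC-arrestin peptide, 50 nM. Incubation: 12 min plus 1 h, RT. Measured by: high-throughput flow cytometry of beads, ex 488, em 535 nm. Evaluation: percent drop in bead-associated FITC signal.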
# NALP3 yeast inh – blocks the NALP3 inflammasome reconstituted in yeast. Yeast reconstituted NLRP3/ASC/caspase-1, beta-gal luminescence, 24 h. inhibition, % at 10 µM. 0.39% of 330,000 active;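 active means inhibition of 50% or more; inactive means inhibition below 50%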;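 further: plate controls were induced DMSO wells for no effect and uninduced yeast grown without galactose for full effect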
# DSG3 Ab inh – inhibitors of pemphigus antibody binding to human desmoglein-3. P32926. binding (percent of control), % at 10 µM. 0.48% of 310,000 active. DSG3-coupled beads, scFv-anti-DSG3-GFP binding, flow cytometry; hits give low values;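 active means binding more than 3 SD below its plate's average and above zero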;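 further: hits lower antibody fragment binding to DSG3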
# ALR inh – blocks human ALR sulfhydryl oxidase activity; purified ALR, DTT oxidation, H2O2 HRP-luminol luminescence; inhibition, % (concentration not given with the values); 3.8% of 290,000 active; AID 485317;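 active means mean replicate inhibition above about 79%, with every replicate also reaching it, limit read from the data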
# Target sequence (P55789 whole entry, looked up): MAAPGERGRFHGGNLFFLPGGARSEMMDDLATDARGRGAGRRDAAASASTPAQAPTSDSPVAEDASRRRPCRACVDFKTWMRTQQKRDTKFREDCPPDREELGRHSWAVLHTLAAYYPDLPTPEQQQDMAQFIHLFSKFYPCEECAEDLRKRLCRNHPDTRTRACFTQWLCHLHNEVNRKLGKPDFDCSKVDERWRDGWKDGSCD
# PolyA inhibitor – yeast polyadenylation inhibition | S. cerevisiae SKY197-pL101 polyadenylation reporter, beta-gal luminescence; efflux-impaired pdr1/pdr3 knockout yeast; score 100 = 6 SD above DMSO | activity score, % at 12 µM | 0.02% of 300,000 active | AID 1875;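 active means lowest replicate activity score at least 50, where 100 means six control SD above control mean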;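 further: yeast exposed to compound for 9 h at 30 °C; higher score means more reporter readthrough which indicates perturbed polyadenylation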
# NALP1 yeast inh – blocks the NALP1 inflammasome reconstituted in yeast | S. cerevisiae NALP1/ASC/caspase-1 growth, X-gal OD620, 72 h | inhibition, % at 10 µM | 0.61% of 280,000 active | AID 2071; in the data active means inhibition mostly above about 24%, no sharp cut-off; inactive means mostly below about 32%
# * hit, by the source's call; ? = inconclusive; . = not tested or not shown.
SMILES,Arrestin-AP2 inh,NALP3 yeast inh,DSG3 Ab inh,ALR inh,PolyA inhibitor,NALP1 yeast inh
COCCCNC(=O)C(C)N1c2cccc3cccc(c23)S1(=O)=O (stereo unspecified),27,2,92,-85,4,3
COc1cccc(/C=N\NC(=O)Cn2nnc3ccccc32)c1O,17,5,104,45,5,-9
Cc1ccccc1Nc1nc(CSc2nnnn2-c2ccccc2)cs1,2,11,103,98*,-7,-5
Cc1cccc(Nc2nc(-c3ccccn3)cs2)n1,0,33,98,89*,-35,13
CCS(=O)(=O)NC(C)C(c1cccs1)N1CCN(c2ccc(OC)cc2)CC1 (stereo unspecified),5,18,98,99*,1,15
CCCN(C(=O)c1cccs1)c1nnc(-c2ccncc2)s1,2,31,78*,-3,5,-1
O=C(CSc1nnc2ccc(-c3ccccn3)nn12)Nc1ccccc1F,3,5,100,-11,22,.
CCc1cccc(OCC(=O)Nc2cc(Cl)ccc2-n2cncn2)c1,15,25,.,36,.,.
O=C1CCCN1CCCNc1ncnc2c1[nH]c1ccc(Cl)cc12,-2,6,104,98*,6,-1
O=c1c(OC2OC(CO)C(O)C(O)C2OC2OC(CO)C(O)C(O)C2OC2OC(CO)C(O)C(O)C2O)c(-c2ccc(O)c(O)c2)oc2cc(O)cc(O)c12 (stereo unspecified),5,21,.,99*,.,-12
Cn1c(CO)cnc1SCC(=O)c1ccc(Cl)cc1,7,26,104,99*,-5,23
CC(=O)Nc1ccc(S(=O)(=O)CC(=O)CS(=O)(=O)c2ccc(NC(C)=O)cc2)cc1,.,.,105,.,.,.
COc1cccc(CNS(=O)(=O)c2ccccc2Br)c1OC,26,.,93,.,.,.
O=C(CSCc1ccc(F)cc1)NC1CCCC1,-4,18,100,-4,?,-1
COC(=O)/C=C/C(=O)Nc1cccnc1,19,5,105,95*,-3,12
O=C(O)c1ccc2c(=O)n3c(nc2c1)/C(=C/c1cccc(Cl)c1Cl)CCCC3,1,11,94,97*,4,10
Cc1ccc(C(=O)CSc2nc(C)cc(=O)[nH]2)cc1,5,16,.,98*,-1,2
Cc1ccc(NC(=O)/C(Cl)=C/c2ccccc2)cc1C,8,36,101,-1,-9,37*
N#C/C(=C\c1ccncc1)C(=O)Nc1ccc(C(=O)O)cc1,13,19,95,95*,11,17
COc1ccccc1-n1ccnc(SCC(=O)NCc2ccccc2)c1=O,-4,8,105,.,-11,.
Cc1cc(C)n(-c2nc3ccccc3nc2N2CCN(S(=O)(=O)c3ccc(F)c(C)c3)CC2)n1,30,1,111,-14,14,15
COCCCNC(=S)N/N=C/c1ccc(N(C)C)cc1,12,6,103,98*,-12,8
COCCNC(=O)CNS(=O)(=O)c1ccc2nc(C)sc2c1,16,4,100,-5,6,-1
COc1ccc(N2CC(C(=O)Nc3cccnc3)CC2=O)cc1 (stereo unspecified),20,6,.,-4,-12,16
CCc1c(O)nc(SCC(=O)Nc2ccc(Br)cc2)n(-c2ccc(C)cc2)c1=O,21,8,99,96*,22,35*
SMILES,Arrestin-AP2 inh,NALP3 yeast inh,DSG3 Ab inh,ALR inh,PolyA inhibitor,NALP1 yeast inh
CC(C)[n+]1ccn(C2=C([O-])c3ccccc3C(=O)/C2=N\S(=O)(=O)c2ccccc2)c1,37,12,.,-24,16,36*
CC1CCN(C(=O)CN2C(=O)NC(c3ccccc3)(c3ccccc3)C2=O)CC1,0,3,95,.,.,.
CCn1c(CN2CCN(c3ccc(Cl)cc3)CC2)nc2ccccc21,0,18,105,96*,.,8
Nc1cc([N+](=O)[O-])ccc1Nc1ccc(O)cc1,24,32,102,99*,-4,-1
CCCNC(=O)Cn1nc(-c2ccccc2OC)ccc1=O,.,.,97,.,.,.
C=CCN(c1ccccc1)S(=O)(=O)c1cccc(C(=O)Nc2ccc(N3CCOCC3)cc2)c1,5,7,98,.,.,.
Cc1ccc(O)c(-c2cc(-c3ccccc3C)[nH]n2)c1,20,4,104,.,-67,6
CCc1ccccc1OCC(=O)NNCC(=O)Nc1cccc(C#N)c1,-7,1,105,0,.,.
O=C(CCN1CCN(Cc2ccccc2)CC1)NNC(=O)Nc1cccc([N+](=O)[O-])c1,5,22,115,-15,6,26*
O=C(CCl)N=c1sccn1Cc1ccc(Cl)cc1Cl,-3,6,94,95*,-31,21
CCOC(=O)c1sc(NC(=O)CCN2CCN(CC)CC2)c(C(=O)OCC)c1C,14,18,85,96*,-1,10
CSc1ccc(-c2nc(CSCC(=O)NC3CC3)c(C)o2)cc1,-7,10,96,98*,-6,17
O=C(NCC(c1ccco1)N1CCCCC1)c1cccnc1 (stereo unspecified),-11,16,107,-4,.,.
O=C(CSc1nncs1)Nc1ccc(N2CCCCC2)cc1,2,11,106,98*,.,.
CCC(C)Sc1cc(-c2nc3ccccn3c2NC2CCCCC2)ccc1OC (stereo unspecified),8,5,108,.,7,.
COc1ccc(C(=O)N(CC2CCCO2)C(C(=O)NCCC(C)C)c2ccc(C)cc2)cc1OC (stereo unspecified),-5,-19,87*,-1,-2,-36
O=C(NCC(c1ccco1)N1CCN(c2ccccc2F)CC1)C(=O)NC1CC1 (stereo unspecified),-12,11,101,-7,-1,.
C/C(=N\NC(=O)c1ccccc1Cl)c1ccccn1,14,17,61*,-6,16,18
CCCOc1ccccc1N1C(=O)CC(N(O)c2ccccc2)C1=O (stereo unspecified),-2,18,86,97*,12,24
O=C(CSCc1ccc([N+](=O)[O-])cc1)NC1CCCCCC1,5,19,109,99*,-4,-5
CCCc1nnc(NC(=S)Nc2ccccc2)s1,2,6,104,0,-11,0
CN(Cc1ccccc1)c1nnc(N)s1,0,-3,102,?,10,25
Cc1cc(=O)[nH]c(SCC(=O)Nc2ccc(F)c([N+](=O)[O-])c2)n1,.,-9,120,98*,8,0

# High-throughput results: PubChem BioAssay, several laboratories
